Results as given in ChEMBL document CHEMBL4431393, “Polar Recognition Group Study of Keap1-Nrf2 Protein-Protein Interaction Inhibitors” (ACS Med Chem Lett, 2016).
Values after ≈ are worked out from the molar mass of the structure shown.

Legend:
[1] = Intrinsic solubility of the compound at pH 7.4 by potentiometric acid-base titration method; format: physicochemical; conditions: buffer, read-out: Intrinsic_solubility
[2] = Dissociation constant, pKa of the compound by Avdeef-Bucher potentiometric titration method; format: physicochemical
[3] = Partition coefficient, logD of the compound at pH 7.4 by Avdeef-Bucher potentiometric titration method; format: physicochemical; conditions: octanol/water
[4] = Permeability of the compound at pH 7.4 by PAMPA method; format: ADME; conditions: read-out: permeability
How it was run: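 Effective permeability coefficients (Pe) were determined by a standard parallel artificial membrane permeability assay run on an automated PAMPA instrument. This reads out passive transcellular diffusion.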

Keap1/Nrf2 = Keap1/Nrf2 (Homo sapiens, UniProt Q14145); experiment: Inhibition of Keap1 Kelch domain/FITC-9mer Nrf2 (unknown origin) interaction after 30 mins by fluorescence polarization assay; format: protein assay
Keap1/Nrf2, sequence (Q16236 whole entry, the tested form may be a part): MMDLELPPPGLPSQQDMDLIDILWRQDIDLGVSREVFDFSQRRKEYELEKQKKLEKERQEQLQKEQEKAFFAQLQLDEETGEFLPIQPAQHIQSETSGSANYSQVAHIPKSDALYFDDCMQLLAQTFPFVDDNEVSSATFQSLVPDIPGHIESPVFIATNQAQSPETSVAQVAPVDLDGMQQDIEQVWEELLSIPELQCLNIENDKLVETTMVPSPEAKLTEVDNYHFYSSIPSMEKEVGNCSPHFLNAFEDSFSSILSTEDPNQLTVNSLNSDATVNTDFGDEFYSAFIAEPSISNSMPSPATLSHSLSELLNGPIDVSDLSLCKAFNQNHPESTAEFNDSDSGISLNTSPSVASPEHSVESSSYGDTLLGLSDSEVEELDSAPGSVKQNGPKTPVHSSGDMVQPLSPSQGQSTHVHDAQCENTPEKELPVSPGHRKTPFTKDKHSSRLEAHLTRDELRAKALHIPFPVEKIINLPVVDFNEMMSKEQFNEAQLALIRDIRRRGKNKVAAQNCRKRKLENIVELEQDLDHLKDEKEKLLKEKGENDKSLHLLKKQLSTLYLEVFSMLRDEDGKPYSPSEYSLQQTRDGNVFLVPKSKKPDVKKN
Keap1/Nrf2, sequence (Q14145 whole entry, the tested form may be a part): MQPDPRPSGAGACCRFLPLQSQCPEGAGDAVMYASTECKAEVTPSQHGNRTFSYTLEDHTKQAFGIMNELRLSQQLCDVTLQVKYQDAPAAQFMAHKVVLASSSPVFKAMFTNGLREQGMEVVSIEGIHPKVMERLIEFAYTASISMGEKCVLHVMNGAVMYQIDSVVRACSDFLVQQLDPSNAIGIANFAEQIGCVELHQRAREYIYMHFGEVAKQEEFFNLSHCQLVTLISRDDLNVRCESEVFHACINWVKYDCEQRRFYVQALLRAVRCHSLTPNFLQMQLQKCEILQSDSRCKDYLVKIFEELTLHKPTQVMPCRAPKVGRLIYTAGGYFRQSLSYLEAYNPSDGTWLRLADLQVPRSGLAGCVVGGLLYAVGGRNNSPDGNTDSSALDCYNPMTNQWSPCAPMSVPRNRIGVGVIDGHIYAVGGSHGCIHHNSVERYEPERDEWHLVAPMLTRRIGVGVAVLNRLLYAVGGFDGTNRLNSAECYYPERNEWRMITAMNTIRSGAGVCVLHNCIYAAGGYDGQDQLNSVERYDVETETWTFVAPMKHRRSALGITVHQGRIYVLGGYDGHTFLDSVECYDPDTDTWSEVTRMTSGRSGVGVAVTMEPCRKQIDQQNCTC

SMILES	solubility [1]	pKa [2]	logD [3]	Papp [4]	IC50 (Keap1/Nrf2)
CC(=O)Nc1ccc(S(=O)(=O)N(Cc2nn[nH]n2)c2ccc(N(Cc3nn[nH]n3)S(=O)(=O)c3ccc(NC(C)=O)cc3)c3ccccc23)cc1	3500 µg/mL (≈ 4880 µM)	5.12	2.31	42.3 ×10⁻⁶ cm/s	
CC(=O)Nc1ccc(S(=O)(=O)N(CC(=O)O)c2ccc(N(CC(=O)O)S(=O)(=O)c3ccc(NC(C)=O)cc3)c3ccccc23)cc1	5000 µg/mL (≈ 7480 µM)	4.79		0.265 ×10⁻⁶ cm/s	
CC(=O)Nc1ccc(S(=O)(=O)N(CC#N)c2ccc(N(CC#N)S(=O)(=O)c3ccc(NC(C)=O)cc3)c3ccccc23)cc1	14.1 µg/mL (≈ 22.4 µM)	10.5	4.65		> 50 µM
CC(=O)Nc1ccc(S(=O)(=O)N(CC(N)=O)c2ccc(N(CC(N)=O)S(=O)(=O)c3ccc(NC(C)=O)cc3)c3ccccc23)cc1	388 µg/mL (≈ 583 µM)	9.8	3.21		> 50 µM

Next, values leading:

solubility [1]	pKa [2]	logD [3]	Papp [4]	IC50 (Keap1/Nrf2)	SMILES
36.4 µg/mL (≈ 52.2 µM)	10.5	3.91		> 50 µM	COC(=O)CN(c1ccc(N(CC(=O)OC)S(=O)(=O)c2ccc(NC(C)=O)cc2)c2ccccc12)S(=O)(=O)c1ccc(NC(C)=O)cc1
942 µg/mL (≈ 1350 µM)	8.12	2.87		2.6 µM	CC(=O)Nc1ccc(S(=O)(=O)N(CC(=O)NO)c2ccc(N(CC(=O)NO)S(=O)(=O)c3ccc(NC(C)=O)cc3)c3ccccc23)cc1
11.2 µg/mL (≈ 17.8 µM)	10.7	4.75		> 50 µM	C#CCN(c1ccc(N(CC#C)S(=O)(=O)c2ccc(NC(C)=O)cc2)c2ccccc12)S(=O)(=O)c1ccc(NC(C)=O)cc1
655 µg/mL (≈ 1020 µM)	10.8	2.99		> 50 µM	CC(=O)Nc1ccc(S(=O)(=O)N(CCO)c2ccc(N(CCO)S(=O)(=O)c3ccc(NC(C)=O)cc3)c3ccccc23)cc1
698 µg/mL (≈ 976 µM)	9.67	3.01		0.609 µM	CC(=O)Nc1ccc(S(=O)(=O)N(Cc2c[nH]nn2)c2ccc(N(Cc3c[nH]nn3)S(=O)(=O)c3ccc(NC(C)=O)cc3)c3ccccc23)cc1
